This is one part of a sample in which hits are shown more often than they occur.
E-selectin induc: E-selectin induction on HUVECs; HUVEC E-selectin immunofluorescence imaging; normalized: neutral wells 0, TNF-alpha wells 100; activation, % at 7.58 µM; AID 686992; P16581; 260,000 compounds, 0.37% hits;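 active means mean E-selectin-positive cell signal at least 10% of the positive control, reached in at least 60% of replicates, without over 20% cell loss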
Target sequence (P16581 whole entry, looked up): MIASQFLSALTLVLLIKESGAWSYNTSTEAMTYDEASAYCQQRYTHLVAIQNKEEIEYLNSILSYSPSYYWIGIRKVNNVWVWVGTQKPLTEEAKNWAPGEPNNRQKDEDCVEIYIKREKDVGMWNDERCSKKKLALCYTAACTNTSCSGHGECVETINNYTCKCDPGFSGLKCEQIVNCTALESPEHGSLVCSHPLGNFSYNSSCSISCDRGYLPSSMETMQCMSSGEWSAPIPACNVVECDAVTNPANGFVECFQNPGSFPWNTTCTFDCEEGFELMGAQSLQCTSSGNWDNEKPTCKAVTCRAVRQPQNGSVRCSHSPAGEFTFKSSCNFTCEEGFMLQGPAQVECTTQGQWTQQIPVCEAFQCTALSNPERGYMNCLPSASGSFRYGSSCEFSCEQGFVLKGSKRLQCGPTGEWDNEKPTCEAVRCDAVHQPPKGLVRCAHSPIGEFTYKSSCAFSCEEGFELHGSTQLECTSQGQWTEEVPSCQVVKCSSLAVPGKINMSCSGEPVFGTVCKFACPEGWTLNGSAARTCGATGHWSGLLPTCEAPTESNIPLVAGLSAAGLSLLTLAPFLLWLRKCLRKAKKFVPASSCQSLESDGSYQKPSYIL
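System: HUVEC, human umbilical vein endothelial cells; quantity: 3,000 cells/well; buffer or medium: EGM-2 medium, gelatin-coated wells; dosing: single-point compound dose; detection: immunofluorescence imaging; evaluation: % PE-positive cells; benchmarks: TNF-alpha, DMSO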
Starred values were filed as active, the others as inactive.

SMILES	E-selectin induc
COc1ccc(S(=O)(=O)N(C)C[C@H]2Oc3ccc(NC(=O)CCCN(C)C)cc3C(=O)N([C@H](C)CO)C[C@H]2C)cc1	21
C[C@@H]1CN([C@@H](C)CO)C(=O)c2cc(NS(=O)(=O)c3cccs3)ccc2O[C@@H]1CN(C)S(=O)(=O)c1cccs1	0
N#C[C@@H]1[C@H](c2ccc(C#CCC3CCCC3)cc2)[C@@H](CO)N1C(=O)c1ccccn1	0
CO[C@H]1CN(C)C(=O)c2ccc(NC(=O)C3CC3)cc2OC[C@H](C)N(C(=O)CN(C)C)C[C@H]1C	0
C[C@@H]1CN([C@H](C)CO)C(=O)Cc2cc(NC(=O)Nc3ccccc3)ccc2O[C@@H]1CN(C)CC1CC1	0
COc1ccc(S(=O)(=O)Nc2cccc3c2O[C@@H](CN(C)C(=O)Nc2c(C)noc2C)[C@H](C)CN([C@@H](C)CO)C3=O)cc1	-10
CCNC(=O)C[C@@H]1CC[C@@H]2[C@@H](COc3ccc(NC(=O)Nc4cccc(OC)c4)cc3C(=O)N2C)O1	76*
O=C(C1CC1)N1CC[C@@H]2[C@@H](CO)Nc3ccc(C#Cc4ccc(F)cc4)cc3[C@@H]21	4
C[C@@H]1CCCCO[C@@H](CN(C)C(=O)Cc2ccccc2)[C@@H](C)CN([C@@H](C)CO)C(=O)c2cc(NS(=O)(=O)c3cn(C)cn3)ccc2O1	1
O=C(C[C@H]1CC[C@H](NC(=O)C2CCOCC2)[C@H](CO)O1)Nc1ccccc1	1
Cc1ccc(C(=O)Nc2ccc(N3CCCC3)cc2)c(C)c1	3
C[C@@H]1CN([C@H](C)CO)C(=O)c2cc(N(C)C)ccc2O[C@H]1CN(C)S(=O)(=O)c1cn(C)cn1	63*
COc1ccc(S(=O)(=O)Nc2ccc3c(c2)C(=O)N([C@@H](C)CO)C[C@@H](C)[C@H](CN(C)Cc2ccc(C(=O)Nc4ccccc4N)cc2)O3)cc1	2
Cc1ccc(S(=O)(=O)Nc2ccc3c(c2)C(=O)N([C@@H](C)CO)C[C@@H](C)[C@H](CN(C)C(=O)NC2CCCCC2)OCCCC[C@@H](C)O3)cc1	0
CCCNC(=O)N1C[C@@H](O)COC[C@H]2O[C@@H](CC(=O)N[C@H]3CCN(Cc4ccccc4)C3)CC[C@@H]21	0
Cc1ccsc1CN(C)Cc1nc(C2CC2)no1	513*
C/C=C/c1cccc(-c2nc(C(=O)NCCC)cc3c2[C@H](CCO)N([S@@](=O)C(C)(C)C)C3)c1	0
COc1ccc(Nc2ccc(Nc3ccc(OC)cc3)nn2)cc1	0
C[C@H](CO)N1C[C@H](C)[C@H](CN(C)C(=O)c2ccncc2)Oc2ncc(-c3ccc(C(=O)N(C)C)cc3)cc2C1=O	0
CCCCc1c(C)nc2ccc(C)cc2c1SCCC(=O)O	29*
C[C@H](NC(=O)C[C@H]1C[C@@H]2c3cc(NS(C)(=O)=O)ccc3O[C@@H]2[C@H](CO)O1)c1ccccc1	2
O=C(Nc1ccc([N+](=O)[O-])cc1)N1CCCCC1	0
Cc1ccc(S(=O)(=O)N(C)C[C@@H]2Oc3ccc(NC(=O)CCCN(C)C)cc3C(=O)N([C@H](C)CO)C[C@@H]2C)cc1	-10
CC(C)CC#Cc1ccc2c(c1)O[C@@H](CN(C)Cc1ccncc1)[C@@H](C)CN([C@H](C)CO)S2(=O)=O	1
C[C@@H]1CN([C@@H](C)CO)C(=O)Cc2cc(NC(=O)Cc3ccccc3)ccc2O[C@H]1CN(C)C(=O)Nc1cccc2ccccc12	338*
SMILES	E-selectin induc
COC(=O)C[C@H]1CC[C@H]2[C@@H](COc3ccc(NS(C)(=O)=O)cc3C(=O)N2C)O1	0
Cc1noc(C)c1NC(=O)N(C)C[C@@H]1Oc2ccc(NS(=O)(=O)c3cccs3)cc2C(=O)N([C@@H](C)CO)C[C@H]1C	-7
COc1ccc(NC(=O)N(C)C[C@H]2Oc3ccc(N(C)C)cc3CC(=O)N([C@H](C)CO)C[C@@H]2C)cc1	327*
COc1ccc(CN(C)C[C@@H]2OCCCC[C@@H](C)Oc3ccc(NS(C)(=O)=O)cc3C(=O)N([C@H](C)CO)C[C@H]2C)cc1	0
O=C(NCCCN1CCCCC1)c1ccc(CS(=O)c2ccc(Cl)cc2)o1 (configuration not stated)	0
COc1ccccc1C#Cc1cnc2c(c1)C(=O)N([C@H](C)CO)C[C@@H](C)[C@H](CN(C)S(=O)(=O)c1cn(C)cn1)O2	0
FC(F)(F)c1cnc(Oc2cccc3ccccc23)c(Cl)c1	1
Cn1c2ccccc2c2cc(/C=N/NC(=O)c3cc(O)ccc3O)ccc21	0
CC(C)NC(=O)N(C)C[C@@H]1OCCCC[C@H](C)Oc2ccc(NC(=O)NC3CCCCC3)cc2C(=O)N([C@@H](C)CO)C[C@H]1C	0
O=C(COC(=O)COc1ccc(Cl)cc1Br)NCCC1=CCCCC1	29*
CCCC#Cc1ccc2c(c1)O[C@H](CN(C)C(C)=O)[C@H](C)CN([C@@H](C)CO)S2(=O)=O	123*
C[C@@H]1CCCCO[C@H](CN(C)C(=O)Nc2ccc(F)cc2)[C@H](C)CN([C@H](C)CO)C(=O)c2cc(N(C)C)ccc2O1	0
CC(C)CC#Cc1cnc2c(c1)C(=O)N([C@H](C)CO)C[C@H](C)[C@@H](CN(C)C(=O)c1ccc3c(c1)OCO3)O2	2
C[C@@H]1CN([C@@H](C)CO)C(=O)c2cc(NS(=O)(=O)c3ccccc3)ccc2O[C@H]1CN(C)C(=O)NC1CCCCC1	-20
C[C@H]1CN([C@@H](C)CO)S(=O)(=O)c2ccc(C#CC(C)(C)O)cc2O[C@@H]1CN(C)C	-1

Source: PubChem BioAssay (Broad Institute)
